Measurements published in ChEMBL document CHEMBL1150653, “Novel terpenoids from the formosan soft coral Cespitularia hypotentaculata” (2002).
Converted amounts (≈) assume the structure as drawn.

Key:
Type in all cases: functional
A549 = assay: Cytotoxicity against human A549 cells after 6 days by MTT assay; settings: A549, 144 h, read-out: ED50 (the source's name)
Summary of the method: (§1)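 Human cell lines: A549 (lung adenocarcinoma) and HT-29 (colon adenocarcinoma), obtained from a culture collection. The assay follows a previously published procedure.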

HT-29 = assay: Cytotoxicity against human HT-29 cells after 6 days by MTT assay; settings: HT-29, 144 h, read-out: ED50 (the source's name); summary of the method: as §1
P388 = assay: Cytotoxicity against mouse P388 cells after 3 days by MTT assay; settings: P388, 72 h, read-out: ED50 (the source's name)
Summary of the method: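 Mouse P-388 lymphocytic leukemia cells, obtained from an academic laboratory. The assay follows a previously published procedure.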

Structure (SMILES) | EC50 (A549) | EC50 (HT-29) | EC50 (P388)
C=C1CC[C@@H]2CCc3coc(c3C2(C)C)C/C(C)=C/C(O)C1 (some centres undefined) [CESPITULARIN A] | 8.42 µg/mL (≈ 28 µM) | 9.76 µg/mL (≈ 32.5 µM) | 3.66 µg/mL (≈ 12.2 µM)
C=C1CC/C=C(\C)[C@@H]2C(=O)C3=C(CC[C@@H](CC1)C3(C)C)[C@@H]2O [CESPITULARIN G] | > 50 µg/mL | > 50 µg/mL | > 50 µg/mL
C=C1CC[C@@H]2CCC3=C(C2(C)C)[C@@](O)(C/C(C)=C/[C@@H](O)C1)OC3=O [CESPITULARIN D] | > 50 µg/mL | > 50 µg/mL | 3.86 µg/mL (≈ 11.6 µM)
C=C1CC[C@@H]2CCC3=C(C(=O)[C@@H](/C(C)=C/C(O)C1)[C@H]3O)C2(C)C (some centres undefined) [CESPITULARIN F] | 16.1 µg/mL (≈ 50.9 µM) | > 50 µg/mL | > 50 µg/mL
C=C1CC/C=C(\C)Cc2occ3c2C(C)(C)[C@H](CC1)CC3 [CESPITULARIN B] | 7.96 µg/mL (≈ 28 µM) | 9.25 µg/mL (≈ 32.5 µM) | 3.23 µg/mL (≈ 11.4 µM)
C=C1CC/C=C(\C)C[C@@H](O)C2=C(C)CC[C@@H](CC1)C2(C)C [CESPITULARIN C] | 0.12 µg/mL (≈ 0.416 µM) | 8.86 µg/mL (≈ 30.7 µM) | 0.01 µg/mL (≈ 0.0347 µM)
C/C1=C\C[C@@H]2CCC3=C(C(=O)[C@@H]([C@@H](C)CC(=O)C1)[C@H]3O)C2(C)C [CESPITULARIN H] | 9.32 µg/mL (≈ 29.5 µM) | 23.7 µg/mL (≈ 74.9 µM) | > 50 µg/mL
C=C1CC[C@@H]2CCC=C(C(=O)C/C(C)=C/C(O)C1)C2(C)C (some centres undefined) [CESPUTULARIN E] | 0.034 µg/mL (≈ 0.118 µM) | 17.1 µg/mL (≈ 59.3 µM) | 4.66 µg/mL (≈ 16.2 µM)
